The record followed here is ChEMBL document CHEMBL3526053, “Species-dependent uptake of glycylsarcosine but not oseltamivir in Pichia pastoris expressing the rat, mouse, and human intestinal peptide transporter PEPT1” (Drug Metab Dispos, 2012).

What all share (assay type): ADME
Data set [1] concerns the target T1, Solute carrier family 15 member 1 (Rattus norvegicus, UniProt P51574).
T1 sequence (P51574 whole entry): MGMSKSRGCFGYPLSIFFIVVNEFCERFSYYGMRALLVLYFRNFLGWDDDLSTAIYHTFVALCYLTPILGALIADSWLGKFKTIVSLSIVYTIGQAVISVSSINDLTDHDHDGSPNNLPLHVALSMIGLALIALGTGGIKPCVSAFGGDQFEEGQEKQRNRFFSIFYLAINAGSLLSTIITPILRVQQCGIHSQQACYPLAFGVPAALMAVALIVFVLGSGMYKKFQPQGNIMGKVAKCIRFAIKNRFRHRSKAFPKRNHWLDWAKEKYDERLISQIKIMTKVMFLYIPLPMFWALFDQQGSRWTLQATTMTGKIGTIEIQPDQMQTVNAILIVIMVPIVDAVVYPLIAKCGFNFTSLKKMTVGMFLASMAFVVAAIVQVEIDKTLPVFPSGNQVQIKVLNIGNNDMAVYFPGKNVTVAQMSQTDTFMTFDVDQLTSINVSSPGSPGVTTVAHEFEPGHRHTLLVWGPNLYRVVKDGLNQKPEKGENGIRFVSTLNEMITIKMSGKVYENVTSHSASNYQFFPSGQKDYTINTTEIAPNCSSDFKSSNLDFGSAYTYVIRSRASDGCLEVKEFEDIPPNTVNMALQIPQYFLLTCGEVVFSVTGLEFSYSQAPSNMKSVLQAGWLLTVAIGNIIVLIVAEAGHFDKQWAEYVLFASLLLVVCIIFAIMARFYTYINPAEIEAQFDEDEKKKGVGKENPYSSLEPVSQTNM
Briefly: Drug uptake in Pichia pastoris GS115 expressing rat recombinant PEPT1 at 5 uM after 30s by dual-channel liquid scintillation counting analysis in presence of cephalothin relative to control. To be noted: 0.5 min. The gist of the method: (§1)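 Rat PEPT1 (pPIC3.5K-rPept1) in GS115 His+Mut+ transformant, methanol-induced 20-24 hr in BMMY at 30°C, washed into 100 mM potassium phosphate pH 6.5. [3H]GlySar final 5.0 µM with inhibitor at 10 mM, 30 sec at 24°C. Counts taken by liquid scintillation after 24 hr standing. Values are vector-subtracted and given as % of buffer control. Mean ± SE, n=3.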

For data set [2], the target named is T2, Solute carrier family 15 member 1 (Homo sapiens, UniProt P46059).
T2 sequence (P46059 whole entry): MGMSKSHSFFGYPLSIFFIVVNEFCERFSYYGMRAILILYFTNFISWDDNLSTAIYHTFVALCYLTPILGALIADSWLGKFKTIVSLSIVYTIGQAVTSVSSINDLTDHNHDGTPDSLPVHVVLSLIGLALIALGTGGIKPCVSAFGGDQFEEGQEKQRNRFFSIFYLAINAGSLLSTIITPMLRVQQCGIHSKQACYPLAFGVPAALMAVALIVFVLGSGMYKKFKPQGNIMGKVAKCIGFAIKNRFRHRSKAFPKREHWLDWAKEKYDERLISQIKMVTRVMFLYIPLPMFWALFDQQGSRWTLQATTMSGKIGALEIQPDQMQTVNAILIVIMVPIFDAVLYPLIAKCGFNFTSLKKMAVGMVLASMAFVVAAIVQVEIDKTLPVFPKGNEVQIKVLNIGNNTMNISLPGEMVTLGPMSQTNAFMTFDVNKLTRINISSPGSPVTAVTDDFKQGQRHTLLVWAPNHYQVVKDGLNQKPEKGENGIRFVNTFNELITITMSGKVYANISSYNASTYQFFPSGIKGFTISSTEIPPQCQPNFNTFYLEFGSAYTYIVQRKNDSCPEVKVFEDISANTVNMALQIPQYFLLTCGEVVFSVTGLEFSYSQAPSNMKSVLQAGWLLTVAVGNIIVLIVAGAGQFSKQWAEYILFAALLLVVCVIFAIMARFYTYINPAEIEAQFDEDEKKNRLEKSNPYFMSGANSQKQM
Briefly: Drug uptake in Pichia pastoris GS115 expressing human recombinant PEPT1 at 5 uM after 30s by dual-channel liquid scintillation counting analysis in presence of cefadroxil relative to control. To be noted: 0.5 min. Put shortly: (§2)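 [3H]GlySar 5.0 µM final, 30-s uptake at 24°C in 100 mM potassium phosphate pH 6.5, with or without a potential inhibitor at 10 mM. Cells are methanol-induced transformants. Values are vector-subtracted and expressed as percent of buffer control. Mean ± SE (n=3). ANOVA with Dunnett's test.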

The target of another data set is T3, PEPT1 (Mus musculus, UniProt Q9JIP7).
T3 sequence (Q9JIP7 whole entry): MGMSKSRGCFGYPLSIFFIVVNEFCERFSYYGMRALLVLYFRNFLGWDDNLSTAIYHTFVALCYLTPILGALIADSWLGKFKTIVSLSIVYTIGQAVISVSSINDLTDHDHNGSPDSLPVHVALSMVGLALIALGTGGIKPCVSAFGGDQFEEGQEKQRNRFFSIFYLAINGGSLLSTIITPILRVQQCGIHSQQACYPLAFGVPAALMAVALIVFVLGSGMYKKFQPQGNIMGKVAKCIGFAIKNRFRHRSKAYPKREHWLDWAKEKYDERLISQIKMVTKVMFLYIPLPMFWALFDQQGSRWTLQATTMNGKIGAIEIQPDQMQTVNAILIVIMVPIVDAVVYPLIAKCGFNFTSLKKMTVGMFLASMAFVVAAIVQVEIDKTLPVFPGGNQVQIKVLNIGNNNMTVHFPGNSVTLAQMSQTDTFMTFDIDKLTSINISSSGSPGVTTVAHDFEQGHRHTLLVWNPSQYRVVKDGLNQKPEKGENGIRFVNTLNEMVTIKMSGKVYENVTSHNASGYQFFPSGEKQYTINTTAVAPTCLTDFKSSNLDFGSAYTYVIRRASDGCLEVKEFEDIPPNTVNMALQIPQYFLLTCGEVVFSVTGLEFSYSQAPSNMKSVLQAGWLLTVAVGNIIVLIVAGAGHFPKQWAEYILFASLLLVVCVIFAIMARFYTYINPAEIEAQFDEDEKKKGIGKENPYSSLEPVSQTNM
Nature of the data set: Drug uptake in Pichia pastoris GS115 expressing mouse recombinant PEPT1 at 5 uM after 30s by dual-channel liquid scintillation counting analysis relative to vector control. Conditions: read-out: FC. The gist of the method: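 5.0 µM radiolabelled substrate uptake for 30 s at 24°C in pH 6.5 phosphate buffer by induced transformants. Radioactivity is counted by liquid scintillation and normalised to OD600. Results are compared with pPIC3.5K vector-alone cells. Mean ± SE (n=6).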

Data set [3] deals with T2, Solute carrier family 15 member 1. Nature of the data set: Drug uptake in Pichia pastoris GS115 expressing human recombinant PEPT1 at 5 uM after 30s by dual-channel liquid scintillation counting analysis in presence of TEA relative to control. To be noted: 0.5 min. The gist of the method:
as §2

Data set [4] deals with T4, Solute carrier family 15 member 1 (Mus musculus, UniProt Q9JIP7).
T4 sequence (Q9JIP7 whole entry): T3 sequence (Q9JIP7 whole entry)
Nature of the data set: Drug uptake in Pichia pastoris GS115 expressing mouse recombinant PEPT1 at 5 uM after 30s by dual-channel liquid scintillation counting analysis in presence of GlyPro relative to control. Conditions: 0.5 min. Put shortly:
as §2

Data set [5] has as its target T1, Solute carrier family 15 member 1. Briefly: Drug uptake in Pichia pastoris GS115 expressing rat recombinant PEPT1 at 5 uM after 30s by dual-channel liquid scintillation counting analysis in presence of glycine relative to control. To be noted: 0.5 min. The gist of the method: as §1

SMILES strings stand for the structures.

In the case of `[3H]C(C(=O)O)N(C)C(=O)CN` (stereo unspecified), the Drug uptake in data set [1] is 119%; in data set [2] it was 6.4%; in data set [3], 113%; in data set [4], 1.9%; in data set [5], 91.5%. In addition, the uptake ratio at 0.5 min, 5 µM at PEPT1 came to 61.
